For data set [1], the target named is Class A carbapenemase KPC-2 (Escherichia coli) (UniProt A8DS27). The experiment in a line: Inhibition of Escherichia coli EC1007 KPC-3 assessed as biapenem MIC at 4 ug/ml by broth microdilution method.
Data set [2] has as its system Klebsiella oxytoca. Put plainly: Inhibition of Klebsiella oxytoca KX1017 OXA-2 assessed as meropenem MIC at 4 ug/ml by broth microdilution method. In general terms: Broth dilution looks for growth in wells or tubes with falling amounts of substance.
In data set [3] the test system is Klebsiella pneumoniae. The experiment in a line: Inhibition of Klebsiella pneumoniae KP1084 SHV-11 assessed as meropenem MIC at 4 ug/ml by broth microdilution method. In outline:
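CLSI broth microdilution (M07-A9, 2012) MIC of the carbapenem against clinical serine carbapenemase-producing strain, tested alone and with the inhibitor held at a fixed 4 μg/mL.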

Data set [4] has as its target Plasminogen (Homo sapiens, UniProt P00747). Put plainly: Inhibition of plasmin (unknown origin) using H-D-VLK-pNA as substrate preincubated for 10 mins followed by substrate addition measured for 30 mins by spectrophotometric analysis. In outline: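 Commercial plasmin in 100 mM Tris-HCl, pH 7.5, 100 mM NaCl. Exposed 10 min at 37 °C to varied inhibitor concentrations before H-D-VLK-pNA (listed at 200 μM), then absorbance read over 30 min. Rates were vs a no-treatment control; IC50 is the concentration giving 50% inhibition.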

The target of data set [5] is Chymase (Homo sapiens, UniProt P23946). Put plainly: Inhibition of chymase (unknown origin) using Suc-AAPF-AMC as substrate preincubated for 10 mins followed by substrate addition measured for 30 mins by spectrophotometric analysis. In outline:
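Commercial chymase in 100 mM Tris, pH 8.0, 2 M NaCl, 0.01% Triton X-100. Mixed with inhibitor at various concentrations for 10 min at 37 °C before Suc-AAPF-AMC (listed at 40 μM), then fluorescence followed for 30 min. Rates were taken relative to a no-treatment control; IC50 is the concentration giving 50% inhibition.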

Data set [6] in a line: Volume of distribution in rat at 100 mg/kg, iv administered as 0.5 hrs infusion by HPLC-MS method. It counts as ADME, organism-based. The conditions noted are these: in vivo.
Data set [7] concerns Klebsiella pneumoniae. The experiment in a line: Inhibition of Klebsiella pneumoniae KP1005 CTX-M-14 assessed as cefepime MIC at 4 ug/ml by broth microdilution method.
The target of data set [8] is Beta-lactamase (Enterobacter cloacae) (UniProt P05364). The experiment in a line: Inhibition of Enterobacter cloacae ECL1061 AmpC assessed as cefepime MIC at 4 ug/ml by broth microdilution method.
Data set [9] has as its system Klebsiella oxytoca. The experiment in a line: Inhibition of Klebsiella oxytoca KX1017 OXA-2 assessed as biapenem MIC at 4 ug/ml by broth microdilution method.
The test system of data set [10] is Enterobacter cloacae. The experiment in a line: Inhibition of Enterobacter cloacae ECL1058 SHV-11 assessed as ertapenem MIC at 4 ug/ml by broth microdilution method.
The target in data set [11] is T1, Beta-lactamase SHV-1 (Klebsiella pneumoniae) (UniProt P0AD64).
T1 sequence (whole entry): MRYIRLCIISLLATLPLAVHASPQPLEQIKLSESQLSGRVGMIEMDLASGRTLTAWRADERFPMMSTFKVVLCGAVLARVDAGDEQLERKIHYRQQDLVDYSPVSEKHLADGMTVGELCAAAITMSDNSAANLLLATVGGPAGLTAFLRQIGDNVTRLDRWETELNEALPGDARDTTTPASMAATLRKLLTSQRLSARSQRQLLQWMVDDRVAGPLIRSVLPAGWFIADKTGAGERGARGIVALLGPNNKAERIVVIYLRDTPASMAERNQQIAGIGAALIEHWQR
The experiment in a line: Inhibition of Klebsiella pneumoniae KP1082 SHV-1 assessed as imipenem MIC at 4 ug/ml by broth microdilution method.

Data set [12] addresses Carbapenem-hydrolyzing beta-lactamase KPC (Klebsiella pneumoniae) (UniProt Q9F663). Put plainly: Inhibition of Klebsiella pneumoniae KP1083 KPC-3 assessed as imipenem MIC at 4 ug/ml by broth microdilution method.
Data set [13] concerns Klebsiella oxytoca. The experiment in a line: Inhibition of Klebsiella oxytoca KX1017 SHV-30 assessed as ertapenem MIC at 4 ug/ml by broth microdilution method.
Data set [14] has as its system Klebsiella pneumoniae. The experiment in a line: Inhibition of Klebsiella pneumoniae KP1087 KPC-2 assessed as imipenem MIC at 4 ug/ml by broth microdilution method. In outline:
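CLSI broth microdilution (M07-A9) against clinical K. pneumoniae strain KP1087 (KPC-2, CTX-M-15, SHV-11, TEM-1); carbapenem MIC (μg/mL) read with the inhibitor held at a fixed 4 μg/mL, alongside carbapenem alone.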

For data set [15], the target named is Class A carbapenemase KPC-2 (Escherichia coli) (UniProt A8DS27). The experiment in a line: Inhibition of Escherichia coli EC1007 KPC-3 assessed as imipenem MIC at 4 ug/ml by broth microdilution method.
Data set [16] concerns the target Beta-lactamase TEM (Enterobacter cloacae) (UniProt Q6W9J1). The experiment in a line: Inhibition of Enterobacter cloacae ECL1058 TEM-1 assessed as imipenem MIC at 4 ug/ml by broth microdilution method.
The nature of data set [17]: Inhibition of Escherichia coli recombinant CTX-M-15 assessed as substrate nitrocefin degradation preincubated for 10 mins followed by substrate addition measured every 10 secs for 10 mins by spectrophotometric analysis. In outline: (§1)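 β-Lactamases purified from overexpressing recombinant E. coli. Enzyme preincubated with inhibitor at varying concentrations for 10 min at room temperature in 50 mM Na phosphate pH 7.0, 0.1 mg/mL BSA. Then 50 μM nitrocefin (final) added and cleavage read at 490 nm every 10 s for 10 min. Ki derived by the Waley method.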

The nature of data set [18]: Inhibition of Escherichia coli recombinant SHV-12 assessed as substrate nitrocefin degradation preincubated for 10 mins followed by substrate addition measured every 10 secs for 10 mins by spectrophotometric analysis. In outline: as §1

Sequence of Chymase (P23946 whole entry): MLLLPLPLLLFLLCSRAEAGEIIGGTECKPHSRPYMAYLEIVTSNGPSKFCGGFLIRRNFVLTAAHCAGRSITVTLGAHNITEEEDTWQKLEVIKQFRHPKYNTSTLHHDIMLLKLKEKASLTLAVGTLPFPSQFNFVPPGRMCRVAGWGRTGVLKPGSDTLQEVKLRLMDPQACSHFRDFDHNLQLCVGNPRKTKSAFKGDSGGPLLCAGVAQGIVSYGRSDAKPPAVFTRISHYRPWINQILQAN
Sequence of Plasminogen (P00747 97-580 limits assumed): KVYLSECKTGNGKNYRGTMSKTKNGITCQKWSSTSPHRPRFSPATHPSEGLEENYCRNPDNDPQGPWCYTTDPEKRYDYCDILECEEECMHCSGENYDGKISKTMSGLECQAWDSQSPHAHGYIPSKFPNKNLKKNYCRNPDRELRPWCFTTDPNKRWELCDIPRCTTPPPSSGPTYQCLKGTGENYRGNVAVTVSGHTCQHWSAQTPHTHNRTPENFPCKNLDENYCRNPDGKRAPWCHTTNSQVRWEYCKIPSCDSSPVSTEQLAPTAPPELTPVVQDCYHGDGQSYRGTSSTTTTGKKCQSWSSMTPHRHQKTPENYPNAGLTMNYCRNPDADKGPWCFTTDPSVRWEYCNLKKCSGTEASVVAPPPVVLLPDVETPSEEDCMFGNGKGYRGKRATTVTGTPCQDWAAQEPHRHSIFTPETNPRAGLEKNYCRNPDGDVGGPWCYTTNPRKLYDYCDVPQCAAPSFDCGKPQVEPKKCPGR
Sequence of Plasminogen (P00747 581-810 limits assumed): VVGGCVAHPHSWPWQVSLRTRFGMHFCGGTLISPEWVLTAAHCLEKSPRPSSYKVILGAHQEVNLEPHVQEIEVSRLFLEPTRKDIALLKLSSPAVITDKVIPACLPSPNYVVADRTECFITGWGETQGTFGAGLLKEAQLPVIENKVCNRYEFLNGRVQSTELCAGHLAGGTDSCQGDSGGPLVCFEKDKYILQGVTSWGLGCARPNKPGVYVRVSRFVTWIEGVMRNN

One may read the IC50 as the point on the concentration scale where inhibition reaches its midpoint. Usually Vd stands for the apparent volume that relates the amount in the body to the concentration in plasma or blood. Read a high Vd as wide distribution into tissue. A word on the Ki: it is the equilibrium dissociation constant of an inhibitor or competing ligand from its target. `O=C(O)C[C@@H]1CC[C@H](NC(=O)Cc2cccs2)B(O)O1` [VABORBACTAM]: the MIC was less than 0.06 µg/mL in [1]; less than 0.06 µg/mL in data set [2]; 0.5 µg/mL in data set [3]; 4 µg/mL in data set [7]; 2 µg/mL in data set [8]; less than 0.06 µg/mL in data set [9]. In addition, the MIC in data set [10] was determined as 0.25 µg/mL; in data set [11], 0.13 µg/mL; in data set [12] it was 0.13 µg/mL; in [13], 0.25 µg/mL; in [14] it was 0.25 µg/mL; in data set [15], 0.13 µg/mL. Also, in data set [16], the MIC was determined as 0.25 µg/mL. The IC50 in data set [4] and in [5] was greater than 1000 µM in each case. In data set [6], this compound gave a Vd of 0.97 L/kg. Also, the Ki stood at 0.044 µM in data set [17] and 0.029 µM in data set [18].
